Assay results reported in ChEMBL document CHEMBL3576792, “Enhancement of antibiotic activity against multidrug-resistant bacteria by the efflux pump inhibitor 3,4-dibromopyrrole-2,5-dione isolated from a Pseudoalteromonas sp” (J Nat Prod, 2015).
Values after ≈ are worked out from the molar mass of the structure shown. Active and inactive are the calls of the source. The calls are words filed in the database; no cut-off is given here.

What was measured:
Escherichia coli K-12 [1] = assay: Inhibition of AcrAB-TolC pump in Escherichia coli K-12 AG100 assessed as increase in intracellular H33342 fluorescence at 1 ug/ml after 60 mins by efflux inhibition assay; type: cell-based
Outline: (§1)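 AG100 (wild-type K-12) or AG100A (ΔacrAB) cells were grown in Luria broth at 37 °C and 200 rpm to OD600 1.0, PBS-washed and diluted to OD600 0.3. Cells took up 2.5 μM Hoechst 33342 with 22 mM glucose at 37 °C for about 30 min, then compound (0.06–64 μg/mL) or PAβN (15.6 μg/mL) was added. Fluorescence (Ex 350/Em 460 nm) was followed for 60 min and corrected for background. The last four time points were compared to dye-only control by ANOVA with Dunnett's test, run in duplicate.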

Escherichia coli [2] = assay: Potentiation of piperacillin-induced antibacterial activity Escherichia coli AG102 overexpressing AcrAB-TolC by p-iodonitrotetrazolium chloride colorimetric assay; type: functional
Escherichia coli [3] = assay: Effect on intracellular H33342 accumulation in Escherichia coli AG100A delta acrAB mutant at 4 ug/ml after 60 mins by accumulation assay; type: functional
Outline: (§2)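 AG100 (wild-type K-12) or AG100A (ΔacrAB) grown in Luria broth at 37 °C and 200 rpm to OD600 1.0, PBS-washed, diluted to OD600 0.3. Cells given 2.5 μM H33342 with 22 mM glucose at 37 °C for ~30 min until stable, then compound (0.06–64 μg/mL) added. Fluorescence (Ex 350/Em 460) read for 60 min, background subtracted. Final 4 time points averaged; one-way ANOVA/Dunnett vs Hoechst-only; n = 8.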

Escherichia coli [4] = assay: Potentiation of ciprofloxacin-induced antibacterial activity Escherichia coli transformed with plasmid carrying MG1655 deltaBC/pABM assessed as ciprofloxacin MIC by p-iodonitrotetrazolium chloride colorimetric assay; type: functional
Outline: (§3)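 Checkerboard microdilution in Mueller-Hinton broth: two-fold dilutions of antibiotic crossed with dilutions of test compound above, at and below their MICs. Growth was read by INT colorimetric assay, with MIC as the lowest concentration showing no visible growth. FICs and FIC index were derived from these MICs. ΔBC/pABM and ΔBC/pXYM strains were grown with 100 μg/mL ampicillin and 1 mM IPTG.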

Escherichia coli [5] = assay: Potentiation of ciprofloxacin-induced antibacterial activity Escherichia coli transformed with plasmid carrying MG1655 deltaBC/pABM by p-iodonitrotetrazolium chloride colorimetric assay; type: functional
Escherichia coli K-12 [6] = assay: Inhibition of AcrAB-TolC pump in Escherichia coli K-12 AG100 assessed as […] at 4 ug/ml after 60 mins by accumulation assay; outline: as §2
Escherichia coli [7] = assay: Inhibition of AcrAB-TolC pump in Escherichia coli AG100 assessed as increase in intracellular H33342 fluorescence at >= 1 ug/ml after 60 mins by efflux inhibition assay; type: cell-based; outline: as §1
Escherichia coli K-12 [8] = assay: Inhibition of AcrAB-TolC pump in Escherichia coli K-12 AG100 assessed as increase in intracellular H33342 fluorescence at 0.06 ug/ml after 60 mins by efflux inhibition assay; type: cell-based; outline: as §1
Escherichia coli [9] = assay: Effect on intracellular H33342 accumulation in Escherichia coli AG100A delta acrAB mutant at 16 ug/ml after 60 mins by accumulation assay; type: functional
Outline: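 Cells grown in Luria broth at 37 °C, 200 rpm to OD600 1.0, then washed twice in PBS and diluted in glucose-free PBS to OD600 0.3. H33342 was used at 2.5 μM with 22 mM glucose at 37 °C and allowed to accumulate for ~30 min. Compound was then added and fluorescence (Ex 350/Em 460 nm) followed for 60 min. Values are the mean RFU of the final 4 min, after media-plus-compound background was subtracted. Run in duplicate, n = 8.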

Escherichia coli [10] = assay: Potentiation of tetracycline-induced antibacterial activity Escherichia coli transformed with plasmid carrying MG1655 deltaBC/pABM by p-iodonitrotetrazolium chloride colorimetric assay; type: functional
Escherichia coli [11] = assay: Antibacterial activity against Escherichia coli transformed with plasmid carrying MG1655 deltaBC/pABM by p-iodonitrotetrazolium chloride colorimetric assay; type: functional
Outline: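 Two-fold broth microdilution in Mueller-Hinton broth, read by p-iodonitrotetrazolium chloride colorimetric assay. MIC is the lowest concentration giving no visible growth. MG1655 ΔacrB ΔtolC strains carrying pABM or pXYM were always cultured with 100 μg/mL ampicillin and 1 mM IPTG. Medium, inoculum and 1% DMSO (final) served as negative control.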

Escherichia coli [12] = assay: Effect on intracellular H33342 accumulation in Escherichia coli AG100A after 60 mins by efflux inhibition assay; type: functional, organism-based; outline: as §1
Escherichia coli [13] = assay: Potentiation of erythromycin-induced antibacterial activity Escherichia coli AG102 overexpressing AcrAB-TolC by p-iodonitrotetrazolium chloride colorimetric assay; type: functional
Escherichia coli K-12 [14] = assay: Inhibition of AcrAB-TolC pump in Escherichia coli K-12 AG100 assessed as […] at 0.06 ug/ml after 60 mins by accumulation assay; outline: as §2
Escherichia coli K-12 [15] = assay: Inhibition of AcrAB-TolC pump in Escherichia coli K-12 AG100 assessed as […] at 0.25 ug/ml after 60 mins by accumulation assay
Outline: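 Cells grown in Luria broth at 37 °C, 200 rpm to OD600 1.0, washed twice in PBS and diluted in glucose-free PBS to OD600 0.3. Cells were given 2.5 μM H33342 with 22 mM glucose at 37 °C for ~30 min until stable, then compound added (0.06–64 μg/mL). Fluorescence (Ex 350/Em 460 nm) was read for 60 min, background subtracted, and the final 4 min averaged (n = 8).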

Escherichia coli [16] = assay: Potentiation of levofloxacin-induced antibacterial activity Escherichia coli transformed with plasmid carrying MG1655 deltaBC/pABM assessed as levofloxacin MIC by p-iodonitrotetrazolium chloride colorimetric assay; type: functional; outline: as §3
Escherichia coli K-12 [17] = assay: Inhibition of AcrAB-TolC pump in Escherichia coli K-12 AG100 assessed as increase in intracellular H33342 fluorescence at 64 ug/ml after 60 mins by efflux inhibition assay; type: cell-based; outline: as §1
Escherichia coli [18] = assay: Potentiation of piperacillin-induced antibacterial activity Escherichia coli transformed with plasmid carrying MG1655 deltaBC/pXYM by p-iodonitrotetrazolium chloride colorimetric assay; type: functional
Escherichia coli K-12 [19] = assay: Inhibition of AcrAB-TolC pump in Escherichia coli K-12 AG100 assessed as increase in intracellular H33342 fluorescence at 0.25 ug/ml after 60 mins by efflux inhibition assay; type: cell-based
Escherichia coli [20] = assay: Potentiation of kanamycin-induced antibacterial activity Escherichia coli transformed with plasmid carrying MG1655 deltaBC/pABM by p-iodonitrotetrazolium chloride colorimetric assay; type: functional
Escherichia coli [21] = assay: Potentiation of tetracycline-induced antibacterial activity Escherichia coli transformed with plasmid carrying MG1655 deltaBC/pABM assessed as tetracycline MIC by p-iodonitrotetrazolium chloride colorimetric assay; type: functional; outline: as §3

Q: What does the source list for O=C1NC(=O)C(Br)=C1Br?
A: RFU (Escherichia coli K-12 [1]): -247; fractional inhibitory concentration index (FICI) (Escherichia coli [2]): 0.75; RFU (Escherichia coli [3]): 1200; MIC (Escherichia coli [4]): 64 µg/mL; fractional inhibitory concentration index (FICI) (Escherichia coli [5]): 0.75; RFU (Escherichia coli K-12 [6]): 1130; inhibition (Escherichia coli [7]): Active; RFU (Escherichia coli K-12 [8]): -422; RFU (Escherichia coli [9]): 1100; fractional inhibitory concentration index (FICI) (Escherichia coli [10]): 1; MIC (Escherichia coli [11]): 256 µg/mL (≈ 1000 µM); inhibition (Escherichia coli [12]): inactive; fractional inhibitory concentration index (FICI) (Escherichia coli [13]): 0.38; RFU (Escherichia coli K-12 [14]): 758; RFU (Escherichia coli K-12 [15]): 796; MIC (Escherichia coli [16]): 64 µg/mL; RFU (Escherichia coli K-12 [17]): -68; fractional inhibitory concentration index (FICI) (Escherichia coli [18]): 0.52; RFU (Escherichia coli K-12 [19]): -351; fractional inhibitory concentration index (FICI) (Escherichia coli [20]): 0.75; MIC (Escherichia coli [21]): 128 µg/mL
